Test results: PubChem BioAssay AID1046 (PCMD, 2008)
Among all 220,000 compounds or so, about 560 (0.25%) were called active. The list comes from a sample in which actives are over-represented; it also holds similar structures and randomly drawn compounds. Unmarked numbers belong to inactive results.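 Rule for the calls: active = inhibition at or above 40%; inactive = inhibition below 40%.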

Biological target: Prothrombin (Homo sapiens) (UniProt P00734)
Assay: human alpha-thrombin inhibitors, primary screen, counter-screen for coagulation protease inhibitor project, biochemical, 1536-well, fluorogenic AMC substrate (AID 1046);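 note: 0% = enzyme with no compound and 100% = wells without enzyme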
Details: Boc-VPR-AMC fluorogenic substrate cleavage, at 5 µM, stronger effect = higher value
In short: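 System: Human alpha-thrombin protein | Medium: pH 7.5 Tris (50 mM) with NaCl 150 mM, Tween 20 0.05% | Times: Enzyme reaction carried out at room temperature | Detection: AMC fluorescence, 355/460 nm | Evaluation: Percent inhibition scaled between no-compound controls and no-enzyme blanks | Benchmarks: Enzyme without compound as high, wells lacking enzyme as low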

SMILES	inhibition
Cc1nc(SCC(=O)N2CCc3ccccc3C2)c2c(C)c(C)sc2n1	103% (active)
CC(C)Oc1ccc(CCC(=O)NNC(=S)NCc2ccccc2)cc1	5.08%
CCc1nnc(NC(=O)CCN(c2ccc(C)cc2)S(=O)(=O)c2ccccc2)s1	47.5% (active)
CCN1CCN(CC(=O)c2cc(OC)c(OC)c(OC)c2)CC1	45.6% (active)
CC1(OC(=O)CCc2ccccc2)C(=O)C=C2C=C(c3ccc(C#N)cc3)N(CCc3ccccn3)C=C2C1=O (stereo not drawn)	-12.4%
CCCC(=O)OCC(=O)Nc1cc(Cl)ccc1[N+](=O)[O-]	-3.57%
COc1ccc(CNC(=O)CN(Cc2ccc(Cl)cc2)S(C)(=O)=O)cc1	-2.34%
O=C(Cn1cnc([N+](=O)[O-])n1)NCCc1ccccc1	-6.67%
Cc1ccccc1Cn1nc(C)c(NC(=O)C(F)(F)F)c1C	-1.16%
COCC1CCCN(Cc2cn[nH]c2-c2cc3ccccc3o2)C1 (stereo not drawn)	-10.5%
Cn1nnc(NC(=O)CSc2ncn[nH]2)n1	-4.19%
Cc1cc(C)n2nc(C(=O)N3CCN(Cc4ccc5c(c4)OCO5)CC3)nc2n1	-9.34%
Cc1cc(C)cc(N(CC(=O)Nc2c(C)n(C)n(-c3ccccc3)c2=O)S(C)(=O)=O)c1	4.95%
CC(C)(C)NC(=O)c1cccc(NC(=O)Cc2ccc(Br)cc2)c1	-6.49%
COc1ccc(C(=O)Nc2ccc(F)cc2F)cc1	-13.8%
CCC(C)[C@@H](C(=O)N1CCNCC1)n1cc(CCCCN)nn1 (stereo partly drawn)	-2.39%
C=CCN(C(=O)Nc1ccc2oc(C)nc2c1)c1ccccc1	-2.2%
CN1CCN(c2ncc3c(n2)CC(c2ccccc2F)CC3=O)CC1 (stereo not drawn)	-5.02%
CC(=O)NC(NC(=S)Nc1c(C)n(C)n(-c2ccccc2)c1=O)C(Cl)(Cl)Cl (stereo not drawn)	-5.85%
O=C(Nc1n[nH]c(C(F)(F)F)n1)c1cccs1	5%
CC1CC(=O)Nc2ccccc2N1S(=O)(=O)c1cccs1 (stereo not drawn)	-3.5%
COc1ccc(Cl)cc1CSc1ncn[nH]1	-8.18%
O=C(Cn1c2[n+](c3ccc(C(F)(F)F)cc31)CCCCC2)Nc1c(F)cccc1F	-11.3%
COc1ccc(OC)c(-n2c(-c3ccn[nH]3)n[nH]c2=S)c1	-4.83%

SMILES	inhibition
Cc1ccc(NC(=O)c2ccn(C(=O)Nc3ccccc3)n2)c(C)c1	1.51%
N/C(=N\OS(=O)(=O)c1cccc([N+](=O)[O-])c1)c1ccncc1	-6.25%
Cc1ccc2cc(C)c(N3CCC(C)CC3)nc2c1	-2.54%
Cc1ccc(C)c2[nH]c(=O)c(CN(Cc3cccnc3)C(=S)NCc3ccco3)cc12	-27%
CN(C)C(CNC(=O)c1cccc(C#N)c1)c1ccco1 (stereo not drawn)	-12.4%
Cc1ccc(SCc2c(C(=O)N/N=C/C3CC=CCC3)nnn2-c2nonc2N)cc1 (stereo not drawn)	-0.65%
CS(=O)(=O)n1nc(-c2ccccc2)nc1NCc1ccco1	-2.92%
CCCN(CCC)c1c([N+](=O)[O-])c(=O)oc2ccccc12	0.93%
O=C(Nc1ccc(F)cc1)c1cc2c(s1)CCCC2	-1.36%
CS(=O)(=O)n1nc(-c2ccco2)nc1N	1.66%
CCN(C(=O)CSc1nnc2ccccn12)C1CCS(=O)(=O)C1 (stereo not drawn)	2.43%
CCNC(=S)NNC(=O)C1CCN(Cc2ccccc2)CC1	-3.23%
COc1ccccc1NC(=O)c1cc(Cl)nnc1Cl	-8.6%
CCCC(O)(CCC)C(=O)NN(C(=O)CCl)c1cccc(C)c1	-0.4%
CCn1ncc(CNC(=O)C2(C)CC2(Br)Br)c1C (stereo not drawn)	-5.28%
CCOC(=O)c1c(NC(=O)C(C)Sc2c[nH]c3ccccc23)sc2c1CCC2 (stereo not drawn)	1.33%
CCOC(=O)C1CCN(c2c(Nc3cc(C)cc(C)c3)c(=O)c2=O)CC1	-1.29%
Cn1c(=O)c(=O)n(C)c2cc(S(=O)(=O)NCCN3CCN(c4ccccc4F)CC3)ccc21	-4.5%
COC(=O)c1nc(NC(=O)c2ccc(F)cc2)n[nH]1	94.8% (active)
CC1(C)CC(=O)c2cnc3nc4ccccc4n3c2C1	-14.5%
COc1ccc(C(C)=O)cc1CSc1nc2nc(C)cc(C)n2n1	-1.59%
CCOC(=O)c1nnn2c3ccccc3c(=O)n(C)c12	-5.13%
Cc1nnc(SCC(=O)N2CCOCC2)[nH]c1=O	-2.64%
Cc1ccc(CN2CCN(Cc3cn(C)nc3-c3ccccc3)CC2CCO)o1 (stereo not drawn)	0.78%
